Active and inactive are the calls of the source. The calls are words filed in the database; no cut-off is given here.
What was measured:
[1] = target: T1, 17-beta-hydroxysteroid dehydrogenase type 1 (Homo sapiens) (UniProt P14061); assay: Inhibition of 17beta-HSD1 over-expressed in intact HEK293 cells; type: cell-based
T1 sequence (whole entry): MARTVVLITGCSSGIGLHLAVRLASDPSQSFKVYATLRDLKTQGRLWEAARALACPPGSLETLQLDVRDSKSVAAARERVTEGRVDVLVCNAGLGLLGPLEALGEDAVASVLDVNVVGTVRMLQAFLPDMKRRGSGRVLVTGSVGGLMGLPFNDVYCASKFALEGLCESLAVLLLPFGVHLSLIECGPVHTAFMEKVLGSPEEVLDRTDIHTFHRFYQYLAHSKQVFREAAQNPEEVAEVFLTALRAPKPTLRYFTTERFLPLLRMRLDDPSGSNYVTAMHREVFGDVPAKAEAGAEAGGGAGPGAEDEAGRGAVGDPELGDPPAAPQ
How it was run: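 Transfected HEK-293 cells overexpressing type 1 17β-HSD, plated at 5000 cells/well, given ethanolic inhibitor solutions and incubated 24 h. [4-14C]-E1 (60 nM) then added for 15 min. Labelled E1 and E2 extracted from medium and quantified, giving percent inhibition of E1→E2 reduction at 10, 1 and 0.1 μM. Mean of five experiments in quadruplicate.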

MCF7 [2] = assay: Increase in cell growth of estrogen-starved ER expressing MCF7 cells at 10 nM relative to control after 10 days; type: functional, Homo sapiens
How it was run: (§1)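 Cells were moved to medium with insulin (50 ng/mL) and 5% dextran-coated charcoal-treated FBS to remove estrogens, then seeded at 3000 cells/well. After 48 h, inhibitor dilutions in growth medium were added, with medium replaced every 2 days. Cells were grown 10 days in triplicate. Growth was read with the CellTiter 96 AQueous assay and expressed as % of control (100%).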

T47D [3] = assay: Increase in cell growth of estrogen-starved ER expressing T47D cells at 10 nM relative to control after 10 days; type: functional, Homo sapiens; how it was run: as §1
[4] = target: T1, 17-beta-hydroxysteroid dehydrogenase type 1 (Homo sapiens); assay: Inhibition of 17beta-HSD1 overexpressed in homogenated HEK293 cells at 1 uM; type: cell-based
How it was run: (§2)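 Homogenate of HEK-293 cells overexpressing type 1 17β-HSD. Reductive conversion of E1 (100 nM) to E2 with NADH cofactor. Percent inhibition from one run in triplicate, SD < ±5%.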

[5] = target: T1, 17-beta-hydroxysteroid dehydrogenase type 1 (Homo sapiens); assay: Inhibition of 17beta-HSD1 over-expressed in homogenated HEK293 cells at 0.1 uM; type: cell-based; how it was run: as §2
[6] = target: T1, 17-beta-hydroxysteroid dehydrogenase type 1 (Homo sapiens); assay: Inhibition of 17beta-HSD1 over-expressed in intact HEK293 cells at 10 uM; type: cell-based
How it was run: (§3)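 Transfected HEK-293 cells expressing type 1 17β-HSD were plated at 5000 cells/well. Inhibitors were added in ethanol and incubated 24 h. [4-14C]-E1 (60 nM) was then added for 15 min. Labelled E1 and E2 were extracted from the medium and quantified. Values are the mean of five experiments in quadruplicate, SD < ±8%.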

[7] = target: T1, 17-beta-hydroxysteroid dehydrogenase type 1 (Homo sapiens); assay: Inhibition of 17beta-HSD1 over-expressed in intact HEK293 cells at 1 uM; type: cell-based; how it was run: as §3
[8] = target: T1, 17-beta-hydroxysteroid dehydrogenase type 1 (Homo sapiens); assay: Inhibition of 17beta-HSD1 over-expressed in intact HEK293 cells at 0.1 uM; type: cell-based; how it was run: as §3
[9] = target: T1, 17-beta-hydroxysteroid dehydrogenase type 1 (Homo sapiens); assay: Inhibition of 17beta-HSD1 over-expressed in intact T47D cells at 10 uM; type: cell-based
How it was run: (§4)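 Intact T-47D cells, which express endogenous type 1 17β-HSD, were seeded at 3×10^4 cells/well in proliferation assay medium. After 48 h, [4-14C]-E1 (60 nM) and inhibitor in ethanol (0.5% v/v) were added in fresh medium for 24 h. Labelled E1 and E2 were extracted and quantified. Values are the mean of two experiments in triplicate, SD < ±5%.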

[10] = target: T1, 17-beta-hydroxysteroid dehydrogenase type 1 (Homo sapiens); assay: Inhibition of 17beta-HSD1 over-expressed in intact T47D cells at 1 uM; type: cell-based; how it was run: as §4
[11] = target: T1, 17-beta-hydroxysteroid dehydrogenase type 1 (Homo sapiens); assay: Inhibition of 17beta-HSD1 over-expressed in intact T47D cells at 0.1 uM; type: cell-based; how it was run: as §4
[12] = target: T2, 3-keto-steroid reductase/17-beta-hydroxysteroid dehydrogenase 7 (Homo sapiens) (UniProt P56937); assay: Inhibition of 17beta-HSD7 over-expressed in intact HEK293 cells at 10 uM; type: cell-based
T2 sequence (whole entry): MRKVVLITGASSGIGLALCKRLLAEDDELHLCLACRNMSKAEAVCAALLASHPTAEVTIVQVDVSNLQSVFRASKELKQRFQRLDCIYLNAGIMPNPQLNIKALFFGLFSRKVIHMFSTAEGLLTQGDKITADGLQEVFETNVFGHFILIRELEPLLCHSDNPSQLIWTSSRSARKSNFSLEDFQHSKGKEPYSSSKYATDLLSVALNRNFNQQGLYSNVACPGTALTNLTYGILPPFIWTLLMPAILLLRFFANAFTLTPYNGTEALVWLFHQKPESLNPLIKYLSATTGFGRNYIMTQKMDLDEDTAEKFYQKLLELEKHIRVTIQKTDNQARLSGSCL
How it was run: (§5)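 Intact transfected HEK-293 cells expressing type 7 17β-HSD. Inhibition of reductive conversion of E1 (60 nM) to E2. One run in triplicate, SD < ±5%.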

[13] = target: T2, 3-keto-steroid reductase/17-beta-hydroxysteroid dehydrogenase 7 (Homo sapiens); assay: Inhibition of 17beta-HSD7 over-expressed in intact HEK293 cells at 1 uM; type: cell-based; how it was run: as §5
[14] = target: T3, Very-long-chain 3-oxoacyl-CoA reductase (Homo sapiens) (UniProt Q53GQ0); assay: Inhibition of 17beta-HSD12 over-expressed in intact HEK293 cells at 10 uM; type: cell-based
T3 sequence (whole entry): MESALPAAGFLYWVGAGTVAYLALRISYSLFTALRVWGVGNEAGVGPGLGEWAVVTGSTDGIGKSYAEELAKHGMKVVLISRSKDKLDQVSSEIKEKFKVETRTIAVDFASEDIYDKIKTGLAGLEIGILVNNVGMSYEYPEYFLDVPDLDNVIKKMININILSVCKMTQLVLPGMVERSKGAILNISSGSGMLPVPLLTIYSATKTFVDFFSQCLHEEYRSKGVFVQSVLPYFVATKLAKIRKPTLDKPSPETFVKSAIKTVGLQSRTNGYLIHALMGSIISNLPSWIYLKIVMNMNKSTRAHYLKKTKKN
How it was run: (§6)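 Transfected HEK-293 cells expressing type 12 17β-HSD were plated at 1.5×10^5 cells/well. Inhibitor in ethanol plus [4-14C]-E1 (60 nM) were added in fresh medium for 24 h. E1 to E2 conversion was quantified after steroid extraction. Values are the mean of two experiments in triplicate, SD < ±5%.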

[15] = target: T3, Very-long-chain 3-oxoacyl-CoA reductase (Homo sapiens); assay: Inhibition of 17beta-HSD12 over-expressed in intact HEK293 cells at 1 uM; type: cell-based; how it was run: as §6
T47D [16] = assay: Decrease in cell growth of estrogen-starved ER expressing T47D cells after 10 days relative to control; type: functional, cell-based; conditions: Homo sapiens; how it was run: as §1
MCF7 [17] = assay: Increase in cell growth of estrogen-starved ER expressing MCF7 cells at 1 uM relative to control after 10 days; type: functional, Homo sapiens; how it was run: as §1
MCF7 [18] = assay: Increase in cell growth of estrogen-starved ER expressing MCF7 cells at 0.01 uM relative to control after 10 days; type: functional, Homo sapiens; how it was run: as §1
T47D [19] = assay: Increase in cell growth of estrogen-starved ER expressing T47D cells at 0.01 uM relative to control after 10 days; type: functional, Homo sapiens; how it was run: as §1
T47D [20] = assay: Effect on cell proliferation of estrogen-starved ER expressing T47D cells at 1 uM relative to control after 10 days; type: functional, cell-based; conditions: Homo sapiens; how it was run: as §1
T47D [21] = assay: Increase in cell growth of estrogen-starved ER expressing T47D cells at 1 uM relative to control after 10 days; type: functional, cell-based; conditions: Homo sapiens; how it was run: as §1
T47D [22] = assay: Increase in cell growth of estrogen-starved ER expressing T47D cells at 0.1 uM relative to control after 10 days; type: functional, Homo sapiens; how it was run: as §1
MCF7 [23] = assay: Decrease in cell growth of estrogen-starved ER expressing MCF7 cells at 1 uM relative to control after 10 days; type: functional, cell-based; conditions: Homo sapiens; how it was run: as §1

| Compound | Activity [1] | inhibition [4] | inhibition [5] | inhibition [6] | inhibition [7] | inhibition [8] | inhibition [9] | inhibition [10] | inhibition [11] | inhibition [12] | inhibition [13] | inhibition [14] | inhibition [15] | also measured |
| --- | --- | --- | --- | --- | --- | --- | --- | --- | --- | --- | --- | --- | --- | --- |
| C[C@]12CC[C@@H]3c4ccc(O)cc4C(=O)C[C@H]3[C@@H]1CC[C@@H]2O | inactive |  |  |  |  |  |  |  |  |  |  |  |  |  |
| C[C@]12CC[C@@H]3c4ccc(O)cc4C=C[C@H]3[C@@H]1CC[C@@H]2O | inactive |  |  |  |  |  |  |  |  |  |  |  |  |  |
| C[C@]12CC[C@@H]3c4ccc(O)cc4CC[C@H]3[C@@H]1CC[C@@H]2O [ESTRADIOL] |  |  |  |  |  |  |  |  |  |  |  |  |  | Activity (MCF7 [2]): 1.8; Activity (T47D [3]): 3 |
| C[C@]12CC[C@@H]3c4ccc(O)cc4CC[C@H]3[C@@H]1CCC2=O |  | 59% | 19% | 83% | 38% | 8% | 93% | 85% | 36% | 0% | 0% | 0% | 0% |  |
| CCCCN(C)C(=O)CCCCCC[C@@H]1C[C@@H]2[C@H](CC[C@]3(C)[C@@H](O)CC[C@@H]23)c2ccc(O)cc21 |  | 46% | 15% | 49% | 21% | 11% | 95% | 82% | 29% | 27% | 0% | 30% | 1% | Activity (T47D [16]): Active |
| CCCCN(C)C(=O)CCCCCC[C@@H]1C[C@@H]2[C@H](CC[C@]3(C)[C@@H](O)CC[C@@H]23)c2cc(OC)c(O)cc21 |  |  |  | 28% | 15% | 13% | 81% | 32% | 11% | 17% | 0% | 22% | 0% | Activity (MCF7 [17]): 1.1; Activity (MCF7 [18]): 1.7; Activity (T47D [19]): 2.3; Activity (T47D [20]): inactive |
| CCCCN(C)C(=O)CCCCCS[C@@H]1C[C@@H]2[C@H](CC[C@]3(C)[C@@H](O)CC[C@@H]23)c2ccc(O)cc21 |  | 74% | 33% | 63% | 45% | 11% | 95% | 82% | 31% | 25% | 9% | 22% | 0% | Activity (T47D [21]): Active; Activity (T47D [22]): 2.3; Activity (T47D [19]): 2.3 |
| C[C@]12CC[C@H]3C(=CCc4cc(O)ccc43)[C@@H]1CC[C@@H]2O | inactive |  |  |  |  |  |  |  |  |  |  |  |  |  |
| CCCCN(C)C(=O)CCCCCC[C@H]1C[C@@H]2[C@H](CC[C@]3(C)C(=O)CC[C@@H]23)c2ccc(O)cc21 |  | 16% | 3% | 14% | 5% | 3% | 71% | 19% | 7% | 29% | 5% | 44% | 3% |  |
| CCCCN(C)C(=O)CCCCCC[C@H]1C[C@@H]2[C@H](CC[C@]3(C)[C@@H](O)CC[C@@H]23)c2ccc(O)cc21 |  | 17% | 9% | 15% | 11% | 3% | 74% | 21% | 9% | 24% | 11% | 30% | 1% |  |
| CCCCN(C)C(=O)CCCCCC[C@@H]1C[C@@H]2[C@H](CC[C@]3(C)C(=O)CC[C@@H]23)c2ccc(O)cc21 |  | 23% | 12% | 31% | 20% | 8% | 92% | 57% | 19% | 31% | 7% | 40% | 0% | Activity (MCF7 [23]): Active |
| C[C@]12CC[C@@H]3c4ccc(O)cc4[C@H](O)C[C@H]3[C@@H]1CC[C@@H]2O | inactive |  |  |  |  |  |  |  |  |  |  |  |  |  |
